Source: ChEMBL document CHEMBL3425449, “Identification of MK-8133: An orexin-2 selective receptor antagonist with favorable development properties” (Bioorg Med Chem Lett, 2015)
≈ marks a conversion by molar mass, not a printed value. Calls of active or inactive are those of the source. No cut-off for these calls is given here.

Legend:
[1] = target: T1, Orexin/Hypocretin receptor type 1 (Homo sapiens, UniProt O43613); assay: Antagonist activity against human OX1R expressed in CHOK1 cells assessed as inhibition of orexin A-induced […] Ca2+ mobilization by FLIPR assay; format: functional, cell-based, CHO-K1
T1 sequence (O43613 whole entry): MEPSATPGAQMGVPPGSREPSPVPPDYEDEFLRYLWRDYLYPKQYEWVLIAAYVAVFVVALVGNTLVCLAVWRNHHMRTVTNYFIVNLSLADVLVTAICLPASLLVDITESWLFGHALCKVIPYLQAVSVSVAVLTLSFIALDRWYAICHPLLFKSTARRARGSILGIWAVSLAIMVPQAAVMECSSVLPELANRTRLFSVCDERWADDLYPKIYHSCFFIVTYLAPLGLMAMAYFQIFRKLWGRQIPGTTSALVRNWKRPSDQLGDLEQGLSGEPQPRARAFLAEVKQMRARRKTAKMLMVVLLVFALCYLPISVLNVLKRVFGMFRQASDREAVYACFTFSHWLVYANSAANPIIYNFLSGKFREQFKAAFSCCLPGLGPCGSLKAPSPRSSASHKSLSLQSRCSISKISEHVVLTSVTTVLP
Method in brief: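 Cell-based FLIPR assay measuring Ca2+ flux as the functional read-out of orexin receptor antagonism. Target is the human orexin receptor expressed in CHO-K1 cells.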

[2] = test system: CHO-K1; assay: Selectivity index, ratio of IC50 for human OX1R expressed in CHOK1 cells to IC50 for human OX2R expressed in CHOK1 cells by FLIPR assay; format: cell-based
Method in brief: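 Ratio of OX1R FLIPR IC50 to OX2R FLIPR IC50. Both come from Ca2+-flux assays on human orexin receptors expressed in CHO-K1 cells, each averaged over n ≥ 2 experiments.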

[3] = Intrinsic clearance in human microsomes; format: ADME, Microsome
[4] = Solubility of the compound at pH 7; format: physicochemical; settings: buffer, read-out: solubility
[5] = Lipophilicity, log D of the compound by HPLC method; format: physicochemical; settings: read-out: logD
[6] = Oral bioavailability in Wistar Han rat at 10 mg/kg; format: ADME, organism-based; settings: in vivo
Method in brief: (§1)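 Pharmacokinetics in Wistar Han rats (n = 2) after intravenous and oral dosing. Oral dose was 10 mg/kg in PEG400:Tween80/water 40:10:50. IV dose was 2 mg/kg in DMSO/PEG400/water 20:60:20.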

[7] = Half life in Wistar Han rat at 10 mg/kg, po or 2 mg/kg, iv; format: ADME, organism-based; settings: in vivo; method in brief: as §1
[8] = Clearance in Wistar Han rat at 10 mg/kg, po or 2 mg/kg, iv; format: ADME, organism-based; settings: in vivo; method in brief: as §1
[9] = Volume of distribution at steady state in Wistar Han rat at 10 mg/kg, po or 2 mg/kg, iv; format: ADME, organism-based; settings: in vivo, read-out: Vdss; method in brief: as §1
[10] = Oral bioavailability in dog at 10 mg/kg; format: ADME, organism-based, Canis lupus familiaris; settings: in vivo
Method in brief: (§2)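 Dog pharmacokinetics determined after intravenous and oral administration.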

[11] = Half life in dog at 10 mg/kg, po or 2 mg/kg, iv; format: ADME, organism-based, Canis lupus familiaris; settings: in vivo; method in brief: as §2
[12] = Clearance in dog at 10 mg/kg, po or 2 mg/kg, iv; format: ADME, organism-based, Canis lupus familiaris; settings: in vivo; method in brief: as §2
[13] = Volume of distribution at steady state in dog at 10 mg/kg, po or 2 mg/kg, iv; format: ADME, organism-based, Canis lupus familiaris; settings: in vivo, read-out: Vdss; method in brief: as §2
[14] = Unbound fraction in human plasma at 1 uM; format: ADME, cell-free
Method in brief: (§3)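 Plasma protein binding measured at a compound concentration of 1 µM. Reported as percent unbound fraction in human, rat, dog and monkey plasma.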

[15] = Unbound fraction in rat plasma at 1 uM; format: ADME, cell-free; method in brief: as §3
[16] = Unbound fraction in dog plasma at 1 uM; format: ADME, cell-free, Canis lupus familiaris; method in brief: as §3
[17] = Unbound fraction in monkey plasma at 1 uM; format: ADME, cell-free, Macaca mulatta; settings: rhesus monkey; method in brief: as §3
[18] = Permeability in pig LLC-PK1 cells; format: ADME, cell-based, Sus scrofa; settings: read-out: permeability
Method in brief: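 Passive permeability measured in LLC-PK1 cells and expressed in cm/s.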

[19] = test system: P-gp; assay: Substrate activity at rat P-gp assessed as efflux ratio in cell based assay; format: ADME; settings: not told
[20] = test system: P-gp; assay: Substrate activity at human P-gp assessed as efflux ratio in cell based assay; format: ADME; settings: not told
[21] = Ratio of drug level in CSF to plasma in rat; format: ADME; settings: CSF and plasma
[22] = organism: Homo sapiens; assay: Inhibition of CYP450 (unknown origin)
[23] = Induction of CYP450 (unknown origin); format: ADME; settings: human
[24] = Solubility of the compound at pH 7.4; format: physicochemical; settings: buffer
[25] = test system: Mus musculus; assay: Sleep promoting activity in mouse assessed as reduction of active wake at 30 mg/kg, po dosed for 5 consecutive days measured after 1 hr; format: functional, organism-based; parameters: dose 30 mg/kg
Method in brief: (§4)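 Sleep architecture recorded in ambulatory mice (wild-type N = 7; OX2R KO N = 6) implanted with radio-telemetry transmitters for ECoG and EMG. Compound given at 30 mg/kg po; vehicle was 20% Vitamin E TPGS po. Balanced cross-over design over 5 consecutive treatment days. Read-out is mean within-subject change versus vehicle in active wake, SWS and REM.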

[26] = test system: Mus musculus; assay: Sleep promoting activity in mouse assessed as increase in slow wave sleep at 30 mg/kg, po dosed for 5 consecutive days measured after 1 hr; format: functional, organism-based; parameters: dose 30 mg/kg; method in brief: as §4
[27] = test system: Mus musculus; assay: Sleep promoting activity in mouse assessed as effect on REM sleep at 30 mg/kg, po dosed for 5 consecutive days measured after 1 hr; format: functional, organism-based; parameters: dose 30 mg/kg; method in brief: as §4
[28] = test system: Mus musculus; assay: Sleep promoting activity in OX2R knock out mouse with targeted disruption of the Hcrtr2 gene assessed as effect on active wake at 30 mg/kg, po dosed for 5 consecutive days measured after 1 hr; format: functional, organism-based; parameters: dose 30 mg/kg; method in brief: as §4
[29] = test system: Mus musculus; assay: Sleep promoting activity in OX2R knock out mouse with targeted disruption of the Hcrtr2 gene assessed as effect on slow wave sleep at 30 mg/kg, po dosed for 5 consecutive days measured after 1 hr; format: functional, organism-based; parameters: dose 30 mg/kg; method in brief: as §4
[30] = test system: Mus musculus; assay: Sleep promoting activity in OX2R knock out mouse with targeted disruption of the Hcrtr2 gene assessed as effect on REM sleep at 30 mg/kg, po dosed for 5 consecutive days measured after 1 hr; format: functional, organism-based; parameters: dose 30 mg/kg; method in brief: as §4
[31] = test system: Rattus norvegicus; assay: Sleep promoting activity in rat assessed as reduction of active wake at 1 and 3 mg/kg, po dosed for 3 consecutive days measured after 2 hrs; format: functional, organism-based; parameters: dose 3 mg/kg
Method in brief: (§5)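 Rats implanted with radio-telemetry ECoG/EMG transmitters and recorded while ambulatory. Dosed at 1 and 3 mg/kg po or with vehicle (20% Vitamin E TPGS) in a balanced cross-over over 3 consecutive days. Active wake, SWS and REM were scored in the 2 h after dosing as within-subject change versus vehicle.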

[32] = test system: Rattus norvegicus; assay: Sleep promoting activity in rat assessed as increase in slow wave sleep at 1 and 3 mg/kg, po dosed for 3 consecutive days measured after 2 hrs; format: functional, organism-based; parameters: dose 3 mg/kg; method in brief: as §5
[33] = test system: Rattus norvegicus; assay: Sleep promoting activity in rat assessed as increase in REM sleep at 1 and 3 mg/kg, po dosed for 3 consecutive days measured after 2 hrs; format: functional, organism-based; parameters: dose 3 mg/kg; method in brief: as §5
[34] = test system: Canis familiaris; assay: Sleep promoting activity in beagle dog assessed as reduction of active wake at 0.01 and 0.05 mg/kg, po dosed for 5 consecutive days; format: functional, organism-based; parameters: dose 0.05 mg/kg; settings: Canis lupus familiaris
Method in brief: (§6)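 Beagles implanted with radio-telemetry ECoG/EMG transmitters received 0.01 and 0.05 mg/kg po or vehicle (20% Vitamin E TPGS). Balanced cross-over design over 5 consecutive days. Active wake, NREM I, NREM II (including delta sleep) and REM were scored as mean within-subject change versus vehicle.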

[35] = test system: Canis familiaris; assay: Sleep promoting activity in beagle dog assessed as increase in non-REM NREM1 sleep at 0.01 and 0.05 mg/kg, po dosed for 5 consecutive days; format: functional, organism-based; parameters: dose 0.05 mg/kg; settings: Canis lupus familiaris; method in brief: as §6
[36] = test system: Canis familiaris; assay: Sleep promoting activity in beagle dog assessed as increase in REM2 sleep at 0.01 and 0.05 mg/kg, po dosed for 5 consecutive days; format: functional, organism-based; parameters: dose 0.05 mg/kg; settings: Canis lupus familiaris, in the assay text read “NREM2 sleep” for “REM2 sleep”; method in brief: as §6
[37] = test system: Canis familiaris; assay: Sleep promoting activity in beagle dog assessed as increase in delta sleep at 0.01 and 0.05 mg/kg, po dosed for 5 consecutive days; format: functional, organism-based; parameters: dose 0.05 mg/kg; settings: Canis lupus familiaris; method in brief: as §6
[38] = test system: Canis familiaris; assay: Sleep promoting activity in beagle dog assessed as increase in REM sleep at 0.01 and 0.05 mg/kg, po dosed for 5 consecutive days; format: functional, organism-based; parameters: dose 0.05 mg/kg; settings: Canis lupus familiaris; method in brief: as §6

IC50 [1]: 4.9 µM
CLint scaled [3]: 17 mL/min/kg
solubility [4]: 183 µM (≈ 73.1 µg/mL)
logD [5]: 2.9
bioavailability [6]: 80%
half-life [7]: 4.3 h
clearance [8]: 37 mL/min/kg
Vd [9]: 1.3 L/kg
bioavailability [10]: 53%
half-life [11]: 0.8 h
clearance [12]: 15 mL/min/kg
Vd [13]: 0.97 L/kg
fraction unbound at 1 µM [14]: 0.028
fraction unbound at 1 µM [15]: 0.076
fraction unbound at 1 µM [16]: 0.166
fraction unbound at 1 µM [17]: 0.239
Papp [18]: 33 ×10⁻⁶ cm/s
efflux ratio [19]: 2.3
efflux ratio [20]: 0.7
Kp [21]: 0.1
inhibition [22]: inactive
Activity [23]: Not Active
solubility [24]: 250 µg/mL (≈ 626 µM)
Structure (SMILES): C[C@@H]1CC[C@@H](Oc2cc(C#N)ccn2)CN1C(=O)c1ccccc1-c1ncccn1
Ratio IC50 [2]: 174
Activity [25]: Active
Activity [26]: Active
Activity [27]: inactive
Activity [28]: inactive
Activity [29]: inactive
Activity [30]: inactive
Activity [31]: Active
Activity [32]: Active
Activity [33]: Active
Activity [34]: Dose-dependent effect
Activity [35]: Dose-dependent effect
Activity [36]: Dose-dependent effect
Activity [37]: Dose-dependent effect
Activity [38]: Active
